Test results published in article PMC7455490 (Science Advances, 2020).
Where no end group is shown, it is not given here. [ ]: non-standard residue; d: D form.

Tests used:
[1] = test system: B16F10 tumor-bearing mice; test: In vivo distribution after topical application, fluorescence imaging; details: 10 μg per mouse, 1, 3 and 6 hours
In short: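 Mice were anaesthetized and dorsal skin depilated, then DiI-labelled peptide-modified vesicles were applied topically. Whole-body fluorescence was imaged. Tumors and major organs were collected for fluorescence imaging at 6 hours after application.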

[2] = test system: B16F10 melanoma in C57BL/6 mice; test: Antitumor performance, second wave; assay type: in vivo; details: NIR 0.6 W/cm^2, within 3 min, thermographic imaging
In short: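 B16F10 cells (3 × 10^6 per mouse) implanted s.c. in right flank of C57BL/6 mice; treatment began at 100 mm3 tumors. Groups (n = 6) got topical ICG-loaded test formulations (0.5 mg OMV/kg). Unabsorbed material was wiped off at 12 h, then the whole tumor was irradiated under anaesthesia at 808 nm, 0.6 W/cm2, 3 min. Tumor sections: TUNEL with proteinase K (20 μg/ml), fluorescein-dUTP 90 min, DAPI counterstain, confocal imaging. Also Fontana-Masson melanin stain, and IHC for cleaved caspase 3, CD63 and S100-β with HRP secondaries and hematoxylin counterstain.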

[3] = Photothermal response to NIR irritation; assay type: physicochemical; details: 1 μg/ml, 808 nm NIR 2 W/cm^2 for 3 min, n = 3
[4] = test system: B16F10 cells; test: qRT-PCR gene levels in treated B16F10 cells; assay type: cell-based, mouse; details: B16F10, + NIR, n = 3
[5] = test system: B16F10 cells; test: WB protein levels in treated B16F10 cells or their derived OMVs; assay type: cell-based, mouse; details: B16F10, + NIR (Fig. 4G)
[6] = test system: dorsal skin of C57BL/6 mice; test: Skin penetration test, fluorescence in skin slices; assay type: in vivo; details: topical, 10 μg per mouse, 6 hours, fluorescence microscopy
In short: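 C57BL/6 mice, 4 weeks old, were anaesthetised and had their dorsal skin depilated. Once skin had restored full function, GFP-labelled test vesicles or free FITC-BSA were applied topically. After 6 h the mice were killed by cervical dislocation, and treated dorsal skin was collected, washed, paraffin-embedded and cut into 6 μm sections. Penetration depth was observed by fluorescence microscopy.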

[7] = test system: L02 cells; test: Peptide binding by flow cytometry, L02; assay type: cell-based, human; details: 5 μM peptide, 2 hours, low αvβ3 expression
In short: (§1)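 Cells were grown in DMEM with 10% FBS and penicillin/streptomycin at 37°C, 5% CO2. They were seeded at 10^6 per well and cultured 24 h at 37°C. Then 5 μM test peptide was added for 2 h. Cells were washed twice with 4°C PBS, and intracellular fluorescence intensity was read by flow cytometry.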

[8] = test system: B16F10 cells; test: Peptide binding by flow cytometry, B16F10; assay type: cell-based, mouse; details: 5 μM peptide, 2 hours, compared with L02 cells
In short: as §1

[9] = Bioactivity of TRAIL at high temperatures; details: 55 and 60°C, n = 3
[10] = Transdermal delivery of TRAIL, Franz diffusion cells; assay type: in vitro ADME, mice; details: C57BL/6 mouse skin, ELISA, n = 3
In short: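 Excised C57BL/6 mouse skin was mounted in Franz diffusion cells, with vesicle suspensions (1 μg/ml) in the donor cell. Receptor samples were withdrawn at 0.5, 1, 2, 4, 8, 10 and 24 h and replaced with fresh PBS. TRAIL in the receptor samples was quantified by ELISA.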

[11] = target: human recombinant αvβ3 integrin (R&D Systems), NT-647 labelled (human) (UniProt P06756); test: MST
[12] = target: αvβ3 integrin on B16F10 melanoma cells (mouse (endogenous in B16F10), UniProt P43406 31-1044; O54890 26-787); test: flow cytometry on cells
αvβ3 integrin on B16F10 melanoma cells, sequence (P43406 31-1044, chain 1 of 2): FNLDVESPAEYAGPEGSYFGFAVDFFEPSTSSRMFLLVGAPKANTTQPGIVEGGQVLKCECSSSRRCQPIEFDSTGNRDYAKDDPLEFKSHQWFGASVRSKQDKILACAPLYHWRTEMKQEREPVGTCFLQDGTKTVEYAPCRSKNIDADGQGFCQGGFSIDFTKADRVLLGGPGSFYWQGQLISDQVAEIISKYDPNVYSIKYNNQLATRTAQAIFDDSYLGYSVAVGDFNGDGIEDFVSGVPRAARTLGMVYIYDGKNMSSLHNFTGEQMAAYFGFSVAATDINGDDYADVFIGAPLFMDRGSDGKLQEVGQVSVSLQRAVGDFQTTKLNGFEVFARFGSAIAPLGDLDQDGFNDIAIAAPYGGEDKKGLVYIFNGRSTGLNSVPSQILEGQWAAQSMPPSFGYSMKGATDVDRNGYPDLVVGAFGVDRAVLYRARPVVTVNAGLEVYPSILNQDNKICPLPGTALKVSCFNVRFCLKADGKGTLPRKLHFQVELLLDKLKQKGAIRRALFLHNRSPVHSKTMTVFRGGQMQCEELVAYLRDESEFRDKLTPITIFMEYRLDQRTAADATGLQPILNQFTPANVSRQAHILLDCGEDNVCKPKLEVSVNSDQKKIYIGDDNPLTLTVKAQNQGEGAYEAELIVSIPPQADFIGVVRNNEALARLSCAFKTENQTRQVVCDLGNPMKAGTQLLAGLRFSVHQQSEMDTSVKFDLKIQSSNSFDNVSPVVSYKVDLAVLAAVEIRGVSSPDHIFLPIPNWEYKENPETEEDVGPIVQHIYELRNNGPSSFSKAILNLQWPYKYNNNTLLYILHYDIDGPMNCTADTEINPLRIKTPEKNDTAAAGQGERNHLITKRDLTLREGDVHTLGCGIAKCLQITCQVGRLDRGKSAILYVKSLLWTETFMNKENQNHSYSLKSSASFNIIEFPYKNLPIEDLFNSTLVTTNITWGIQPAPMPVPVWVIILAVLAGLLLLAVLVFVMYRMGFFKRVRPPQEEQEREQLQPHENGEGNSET
αvβ3 integrin on B16F10 melanoma cells, sequence (O54890 26-787, chain 2 of 2): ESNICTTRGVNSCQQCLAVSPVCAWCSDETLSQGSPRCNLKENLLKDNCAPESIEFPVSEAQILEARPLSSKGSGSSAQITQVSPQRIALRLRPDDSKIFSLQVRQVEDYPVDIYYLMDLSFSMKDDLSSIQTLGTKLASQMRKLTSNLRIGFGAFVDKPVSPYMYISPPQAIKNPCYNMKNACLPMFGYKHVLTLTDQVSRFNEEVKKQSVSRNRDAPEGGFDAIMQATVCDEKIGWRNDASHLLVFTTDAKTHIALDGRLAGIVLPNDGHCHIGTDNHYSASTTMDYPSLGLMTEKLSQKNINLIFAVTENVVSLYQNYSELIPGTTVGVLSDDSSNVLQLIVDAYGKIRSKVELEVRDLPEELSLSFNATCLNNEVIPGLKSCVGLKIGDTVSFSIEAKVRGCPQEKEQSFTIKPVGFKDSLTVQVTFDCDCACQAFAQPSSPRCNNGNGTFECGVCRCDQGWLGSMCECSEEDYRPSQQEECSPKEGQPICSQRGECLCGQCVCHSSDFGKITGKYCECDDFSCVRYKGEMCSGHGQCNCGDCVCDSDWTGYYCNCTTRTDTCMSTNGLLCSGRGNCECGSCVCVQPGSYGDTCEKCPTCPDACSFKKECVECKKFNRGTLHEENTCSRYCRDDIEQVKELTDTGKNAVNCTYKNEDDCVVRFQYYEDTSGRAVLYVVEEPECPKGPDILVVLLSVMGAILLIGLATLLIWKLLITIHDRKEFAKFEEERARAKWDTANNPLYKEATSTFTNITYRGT

In the case of `CCCCCCCCCCCCCCCCCCN1C(=CC=CC2=[N+](CCCCCCCCCCCCCCCCCC)c3ccccc3C2(C)C)C(C)(C)c2ccccc21.[O-][Cl+3]([O-])([O-])[O-]` [Dil, 1,1′-dioctadecyl-3,3,3′,3′-tetramethylindocarbocyanine perchlorate], the “fluorescence at tumor site after topical application” value [1] is reported as “Low fluorescent signal”.

With `CC1(C)C(/C=C/C=C/C=C/C=C2\N(CCCCS(=O)(=O)O)c3ccc4ccccc4c3C2(C)C)=[N+](CCCCS(=O)(=O)[O-])c2ccc3ccccc3c21` [ICG, indocyanine green] the “temperature of tumor sites” value [2] was “around 32 °C”, the “temperature reached from 25°C upon NIR irritation” value [3] was 35 °C and the “c-FLIP mRNA level, decreased to” value [4] was 63%. The “survivin mRNA level, decreased to” value [4] was 56%, the “increase of cleaved caspase 3 level” value [5] was 2.4 fold and the “increase of cleaved caspase 8 level” value [5] was 3.3 fold.

With “FITC-BSA: fluorescein isothiocyanate (FITC)–labeled bovine serum albumin” the “penetration through SC, fluorescence in skin slices” value [6] was “incapable of penetrating through SC”.

With “RhB-RGP: rhodamine B–labeled RGP (RW[code r]NMGGGGIVRRADRAAVP; also: rhodamine B label, position not given here)” the “binding to L02 cells” value [7] was “weak binding” and the “binding to B16F10 cells” value [8] was “significantly enhanced”.

In the case of “TRAIL: Recombinant human tumor necrosis factor related apoptosis-inducing ligand”, the “bioactivity of TRAIL at high temperatures” value [9] is reported as “No loss of bioactivity” and the “transdermal amount of TRAIL” value [10] is reported as “too low to be detected”.

Molecule RWRNMGGGGIVRRADRAAVP (not fully specified (residue 3); printed as RWrNMGGGGIVRRADRAAVP) [RGP (RWr…), αvβ3 integrin-specific peptide] has a Kd [11] of 1.54 nM.

In the case of RW[code r]NMGGGGIVRRADRAAVP (also: rhodamine B label, position not given here) [rhodamine B-labeled RGP (RhB-RGP)], the “fold fluorescence intensity against RhB-RGD” value [12] is reported as 6.3 fold.
